Changes are numbered by the printed parent chain. Calls of active or inactive are those of the source. The calls are words filed in the database; no cut-off is given here.
How the values were obtained:
[1] = biological target: T1, Tyrosine-protein phosphatase non-receptor type 11 (Homo sapiens) (UniProt Q06124); test: Inhibition of GST-tagged SHP2 at 100 uM
T1 sequence (whole entry): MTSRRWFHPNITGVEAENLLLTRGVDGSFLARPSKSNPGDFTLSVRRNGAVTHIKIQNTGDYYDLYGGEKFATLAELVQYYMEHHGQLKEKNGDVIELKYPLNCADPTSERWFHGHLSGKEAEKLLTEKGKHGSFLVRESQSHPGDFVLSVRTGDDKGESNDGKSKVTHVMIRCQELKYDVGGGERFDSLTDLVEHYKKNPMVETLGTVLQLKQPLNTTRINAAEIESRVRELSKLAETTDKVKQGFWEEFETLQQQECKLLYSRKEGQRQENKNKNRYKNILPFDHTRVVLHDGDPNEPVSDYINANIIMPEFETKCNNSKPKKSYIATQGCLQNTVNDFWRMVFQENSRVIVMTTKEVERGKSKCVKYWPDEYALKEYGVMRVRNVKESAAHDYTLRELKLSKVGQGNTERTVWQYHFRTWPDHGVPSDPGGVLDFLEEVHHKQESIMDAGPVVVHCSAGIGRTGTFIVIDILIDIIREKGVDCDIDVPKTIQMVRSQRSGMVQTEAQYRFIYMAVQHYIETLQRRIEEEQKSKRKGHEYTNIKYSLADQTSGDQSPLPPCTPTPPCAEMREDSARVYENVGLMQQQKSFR
Summary of the method: (§1)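 GST-SHP-2 PTP domain (0.5 μg) preincubated 30 min at room temperature with compound or DMSO in 25 mM Tris-HCl pH 7.4, 50 mM NaCl, 5 mM DTT, 2.5 mM EDTA. Orthovanadate (100 μM) served as positive control.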

[2] = biological target: T2, Tyrosine-protein phosphatase non-receptor type 11 (Mus musculus) (UniProt P35235); test: Inhibition of SHP2 assessed as blockade of IL3-induced ERK1/ERK2 activation in mouse Ba/F3 cells by immunoblotting; type: cell-based; details: BaF3
T2 sequence (whole entry): T1 sequence (whole entry) with M450V, A550V, K590R
Summary of the method: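 Ba/F3 cells deprived of IL-3 for 8 h, treated with compound 1 h before stimulation with IL-3 (2 ng/mL), and harvested at several times. Lysates immunoblotted for phospho-Erk, then stripped and reprobed for pan-Erk as loading control.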

[3] = biological target: T1, Tyrosine-protein phosphatase non-receptor type 11 (Homo sapiens); test: Inhibition of GST-tagged SHP2; summary of the method: as §1
[4] = system: T3, Tyrosine-protein phosphatase non-receptor type 11 (Mus musculus), P35235 [D61G]; test: Inhibition of EGF-induced SHP2 D61G mutant activation in mouse embryonic fibroblasts by immunocomplex phosphatase assay
T3 sequence (whole entry): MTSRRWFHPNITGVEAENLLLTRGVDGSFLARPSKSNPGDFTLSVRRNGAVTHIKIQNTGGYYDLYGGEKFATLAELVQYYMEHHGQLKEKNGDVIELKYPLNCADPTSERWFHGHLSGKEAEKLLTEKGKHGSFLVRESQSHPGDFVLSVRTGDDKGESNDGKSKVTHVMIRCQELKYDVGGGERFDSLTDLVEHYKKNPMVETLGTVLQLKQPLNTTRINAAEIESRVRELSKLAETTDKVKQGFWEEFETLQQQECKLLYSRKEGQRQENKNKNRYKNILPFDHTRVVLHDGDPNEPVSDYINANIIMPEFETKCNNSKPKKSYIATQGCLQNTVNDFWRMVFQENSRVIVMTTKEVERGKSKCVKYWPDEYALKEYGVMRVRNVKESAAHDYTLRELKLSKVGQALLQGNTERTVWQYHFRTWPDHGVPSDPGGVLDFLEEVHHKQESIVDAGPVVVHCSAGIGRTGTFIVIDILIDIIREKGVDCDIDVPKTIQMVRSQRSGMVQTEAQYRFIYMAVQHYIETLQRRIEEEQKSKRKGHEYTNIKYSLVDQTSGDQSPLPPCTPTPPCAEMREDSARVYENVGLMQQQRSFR
Summary of the method: (§2)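 WT or SHP-2 D61G/D61G knock-in MEFs starved overnight in serum-free medium, compound (100 μM) for the last 1 h, then EGF 10 min (50 ng/mL in methods, 20 ng/mL in legend). RIPA lysates (500 μg) immunoprecipitated with anti-SHP-2, washed in HNTG, then assayed by malachite green phosphatase assay.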

[5] = biological target: T1, Tyrosine-protein phosphatase non-receptor type 11 (Homo sapiens); test: Binding affinity to SHP2 PTP domain assessed as quenching of enzyme fluorescence by fluorescence titration assay
Summary of the method: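 Tryptophan fluorescence quenching of GST-SHP-2 PTP domain held at 3 μM in 20 mM Tris-HCl pH 7.5, titrated with increasing compound. Excitation 295 nm, emission 360–500 nm. Compound-alone fluorescence subtracted. Intensities are relative, not corrected for detector response.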

[6] = biological target: T2, Tyrosine-protein phosphatase non-receptor type 11 (Mus musculus); test: Inhibition of EGF-induced SHP2 activation in mouse embryonic fibroblasts by immunocomplex phosphatase assay; summary of the method: as §2
[7] = system: BaF3; test: Antiproliferative activity against IL3-stimulated mouse BA/F3 cells assessed as decrease in cell growth after 72 hrs by MTS assay; type: functional, cell-based
Summary of the method: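 Ba/F3 (IL-3-dependent murine pro-B line) seeded at 2×10⁴ cells/well in RPMI-1640 with 10% FBS and mouse IL-3 (1 ng/mL), plus compound at 100 or 200 μM or DMSO. Cell number read by MTS after 72 h.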

[8] = biological target: T4, Tyrosine-protein phosphatase non-receptor type 2 (Homo sapiens) (UniProt P17706); test: Inhibition of GST-tagged TC-PTP
T4 sequence (whole entry): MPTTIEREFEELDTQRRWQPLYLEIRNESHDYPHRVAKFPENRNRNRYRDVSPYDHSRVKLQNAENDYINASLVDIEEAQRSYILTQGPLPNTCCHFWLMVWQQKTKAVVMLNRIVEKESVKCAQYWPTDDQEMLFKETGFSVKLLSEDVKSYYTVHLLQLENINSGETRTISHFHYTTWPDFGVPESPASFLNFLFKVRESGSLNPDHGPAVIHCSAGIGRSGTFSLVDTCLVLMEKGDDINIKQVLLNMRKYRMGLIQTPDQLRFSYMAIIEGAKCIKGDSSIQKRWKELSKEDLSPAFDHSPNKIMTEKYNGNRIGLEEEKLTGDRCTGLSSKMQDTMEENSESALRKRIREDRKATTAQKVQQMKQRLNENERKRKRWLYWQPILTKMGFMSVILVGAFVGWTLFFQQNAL

[9] = biological target: T1, Tyrosine-protein phosphatase non-receptor type 11 (Homo sapiens); test: Inhibition of GST-tagged SHP2 at 200 uM; summary of the method: as §1
[10] = biological target: T5, Receptor-type tyrosine-protein phosphatase C (Homo sapiens) (UniProt P08575); test: Inhibition of GST-tagged CD45
T5 sequence (whole entry): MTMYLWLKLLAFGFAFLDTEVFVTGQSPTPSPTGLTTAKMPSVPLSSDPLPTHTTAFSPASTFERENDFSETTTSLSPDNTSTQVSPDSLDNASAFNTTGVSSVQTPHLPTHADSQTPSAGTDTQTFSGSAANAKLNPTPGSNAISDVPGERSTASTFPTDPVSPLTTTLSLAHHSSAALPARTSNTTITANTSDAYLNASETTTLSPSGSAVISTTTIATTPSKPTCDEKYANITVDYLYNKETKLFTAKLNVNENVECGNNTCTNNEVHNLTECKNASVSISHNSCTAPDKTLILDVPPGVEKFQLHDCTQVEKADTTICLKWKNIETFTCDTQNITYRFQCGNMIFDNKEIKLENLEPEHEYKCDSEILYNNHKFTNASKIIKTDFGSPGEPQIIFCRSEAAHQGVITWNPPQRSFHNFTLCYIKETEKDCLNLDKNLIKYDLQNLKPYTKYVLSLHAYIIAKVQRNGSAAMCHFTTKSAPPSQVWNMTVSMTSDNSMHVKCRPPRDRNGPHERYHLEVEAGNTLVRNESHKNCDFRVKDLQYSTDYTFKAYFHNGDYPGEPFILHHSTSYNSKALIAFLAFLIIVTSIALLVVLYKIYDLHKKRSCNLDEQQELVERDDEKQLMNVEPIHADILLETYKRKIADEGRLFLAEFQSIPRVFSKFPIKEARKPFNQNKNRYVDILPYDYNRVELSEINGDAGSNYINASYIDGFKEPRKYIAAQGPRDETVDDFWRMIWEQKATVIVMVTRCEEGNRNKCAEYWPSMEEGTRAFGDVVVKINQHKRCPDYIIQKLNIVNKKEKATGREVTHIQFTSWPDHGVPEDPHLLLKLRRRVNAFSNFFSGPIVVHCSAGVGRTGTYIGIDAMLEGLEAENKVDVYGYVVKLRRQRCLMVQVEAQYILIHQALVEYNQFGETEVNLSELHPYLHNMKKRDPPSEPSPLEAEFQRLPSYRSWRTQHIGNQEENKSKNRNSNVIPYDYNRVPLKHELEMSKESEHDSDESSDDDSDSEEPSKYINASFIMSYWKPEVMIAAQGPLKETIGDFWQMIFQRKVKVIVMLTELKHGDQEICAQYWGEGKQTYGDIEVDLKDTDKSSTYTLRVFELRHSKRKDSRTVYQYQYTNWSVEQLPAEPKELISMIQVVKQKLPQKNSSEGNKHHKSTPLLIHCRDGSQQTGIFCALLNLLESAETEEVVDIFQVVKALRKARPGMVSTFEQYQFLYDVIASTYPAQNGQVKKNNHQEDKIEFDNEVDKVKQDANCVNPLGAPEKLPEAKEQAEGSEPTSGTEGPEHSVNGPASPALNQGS

[11] = biological target: Tyrosine-protein phosphatase non-receptor type 6 (Homo sapiens) (UniProt P29350); test: Inhibition of GST-tagged SHP1
Sequence of Tyrosine-protein phosphatase non-receptor type 6 (Homo sapiens) (P29350 whole entry): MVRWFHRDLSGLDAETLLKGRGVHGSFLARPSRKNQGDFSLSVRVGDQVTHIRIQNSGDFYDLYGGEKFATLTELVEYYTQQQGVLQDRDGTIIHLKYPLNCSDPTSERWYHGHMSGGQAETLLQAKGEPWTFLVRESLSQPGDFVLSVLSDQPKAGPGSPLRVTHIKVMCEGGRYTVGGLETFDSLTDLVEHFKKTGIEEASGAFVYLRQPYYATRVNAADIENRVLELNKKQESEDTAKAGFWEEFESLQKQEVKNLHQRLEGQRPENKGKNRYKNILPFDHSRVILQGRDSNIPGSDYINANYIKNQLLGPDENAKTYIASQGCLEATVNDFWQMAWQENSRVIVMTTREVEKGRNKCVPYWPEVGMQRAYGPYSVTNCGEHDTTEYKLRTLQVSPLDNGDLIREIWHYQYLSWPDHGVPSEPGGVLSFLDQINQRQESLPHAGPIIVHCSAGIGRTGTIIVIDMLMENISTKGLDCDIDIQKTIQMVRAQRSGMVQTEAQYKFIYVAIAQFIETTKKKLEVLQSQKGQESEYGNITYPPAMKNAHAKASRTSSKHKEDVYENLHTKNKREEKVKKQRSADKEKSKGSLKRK

inhibition [1] | Activity [3] | Activity [5] | Structure (SMILES) | other results
50% | Dose-dependent effect | Active | Cc1cc(C)c2c(c1)[nH]c1nnc(SCC(=O)NCc3cccs3)nc12 | Activity [2]: Active; Activity [4]: Active; Activity [6]: Active
55% | Dose-dependent effect | Active | NS(=O)(=O)c1ccc(CCNC(=O)c2ccc(Cn3c(=S)[nH]c4ccc(Br)cc4c3=O)cc2)cc1 | Activity [2]: Active; Activity [4]: Active; Activity [7]: Active; Activity [6]: Active
 | Dose-dependent effect | inactive | CNC(=S)NNC(=O)CSCCS(=O)(=O)c1ccccc1 | 
45% | Dose-dependent effect |  | O=C(CCCn1c(=O)c2cccn2c2cccnc21)NCc1ccccc1F | 
40% | Dose-dependent effect |  | CNC(=S)NNC(=O)c1csc(-c2cccs2)n1 | 

The next lines start with the compound.

Structure (SMILES) | inhibition [1] | Activity [3] | Activity [5] | other results
NC(N)=NN[C@@H]1O[C@H](CO)[C@@H](O)[C@H](O)[C@H]1O |  | Dose-dependent effect | inactive | 
NNc1ccc(S(=O)(=O)O)cc1 | 70% | Dose-dependent effect |  | Activity [8]: inactive; Activity [9]: Active; Activity [10]: inactive; Activity [11]: Active
CCc1ccc(OCC(=O)Nc2ccc(S(N)(=O)=O)cc2)cc1 |  | Dose-dependent effect | inactive | 
CSc1ccc(C2C(C#N)=C(N)Oc3[nH]nc(-c4ccccc4Cl)c32)cc1 (stereo unspecified) |  | Dose-dependent effect | Active | 
